Test results taken from ChEMBL document CHEMBL2346636, “Synthesis and biological evaluation of substituted imidazoquinoline derivatives as mPGES-1 inhibitors” (Bioorg Med Chem, 2013).

Assays:
[1] = Stability of the compound in NaOH/THF at room temperature; format: physicochemical
In short: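 SEM-protected compound in 1 M NaOH (10 equiv) in THF at room temperature. Deprotection was monitored for up to 12 h.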

[2] = Half life of the compound in TBAF/THF under reflux
[3] = Half life of the compound in TFA at room temperature; format: physicochemical
In short: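 SEM- and Boc-protected compounds in TFA (100 equiv) at room temperature. Deprotection was monitored and reported as the time to half-conversion (T1/2) and the time to full conversion.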

[4] = Half life of the compound in NaOH/THF/MeOH at room temperature; format: physicochemical
In short: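 Boc-protected compound in 1 M NaOH (10 equiv) in THF/MeOH at room temperature. Deprotection was followed and reported as T1/2 (half-deprotection time) and the time to complete deprotection.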

[5] = Half life of the compound in HCl/THF at room temperature; format: physicochemical
In short: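 Boc-protected compound in 4 M HCl (10 equiv) in THF at room temperature. Deprotection was followed over time and reported as the time to half-conversion (T1/2) and the time to completion.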

[6] = molecular target: T1, Prostaglandin E synthase (Homo sapiens, UniProt O14684); test: Inhibition of mPGES1 (unknown origin) transfected in HEK293 cells co-expressing COX1 using arachidonic acid as substrate assessed as inhibition of PGE2 production incubated for 30 mins prior to arachidonic acid addition measured after 60 mins by HTRF assay; format: cell-based
T1 sequence (O14684 whole entry): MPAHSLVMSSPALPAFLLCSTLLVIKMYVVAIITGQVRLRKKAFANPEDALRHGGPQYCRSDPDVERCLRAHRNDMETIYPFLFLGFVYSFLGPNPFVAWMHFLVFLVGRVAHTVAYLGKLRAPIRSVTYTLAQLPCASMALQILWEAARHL
In short: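 Enzyme source was microsomes from HEK293 cells co-transfected with mPGES-1 and COX-1, in 100 mM Tris-HCl pH 8.0 with 5 mM EDTA, 1 mM GSH, phenol and hematin. Compound was added in DMSO (final 1%) and preincubated 30 min at room temperature. Arachidonic acid in 0.1 M KOH started the reaction, which ran 60 min at room temperature. It was stopped with 1 M HCl, neutralized with 1 M NaOH, and PGE2 was quantified by HTRF.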

| IC50 [6] | SMILES | other results |
| --- | --- | --- |
| – | Cn1c(=O)c2c(nc(-c3ccccc3Cl)n2COCC[Si](C)(C)C)c2ccc(Br)cc21 | Stability [1]: Stable; half-life [2]: 30 min; half-life [3]: < 5 min |
| – | Cn1c(=O)c2c(nc(-c3ccccc3Cl)n2C(=O)OC(C)(C)C)c2ccc(Br)cc21 | half-life [4]: 15 min; half-life [3]: < 5 min; half-life [5]: 30 min |
| 1070 nM | Nc1nc2cc(Br)ccc2c2[nH]c(-c3ccccc3Cl)nc12 | – |
| 631 nM | CNc1nc2cc(Br)ccc2c2nc(-c3ccccc3Cl)[nH]c12 | – |
| 387 nM | CN(C)c1nc2cc(Br)ccc2c2[nH]c(-c3ccccc3Cl)nc12 | – |
| 83 nM | S=c1[nH]c2cc(Br)ccc2c2nc(-c3ccccc3Cl)[nH]c12 | – |
| 31 nM | CSc1nc2cc(Br)ccc2c2nc(-c3ccccc3Cl)[nH]c12 | – |
| 59 nM | CCSc1nc2cc(Br)ccc2c2[nH]c(-c3ccccc3Cl)nc12 | – |
| 85 nM | Cn1c(=O)c2[nH]c(-c3ccccc3Cl)nc2c2ccc(Br)cc21 | – |
| 106 nM | CCn1c(=O)c2[nH]c(-c3ccccc3Cl)nc2c2ccc(Br)cc21 | – |
| 226 nM | O=c1c2[nH]c(-c3ccccc3Cl)nc2c2ccc(Br)cc2n1Cc1ccccc1 | – |
| > 10000 nM | Cn1c(-c2ccccc2Cl)nc2c(=O)[nH]c3cc(Br)ccc3c21 | – |
| 9810 nM | Cn1c(-c2ccccc2Cl)nc2c3ccc(Br)cc3[nH]c(=O)c21 | – |
| > 10000 nM | O=c1[nH]c2cc(Br)ccc2c2nc(-c3ccccc3Cl)n(Cc3ccccc3)c12 | – |
| > 10000 nM | Cn1c(-c2ccccc2Cl)nc2c3ccc(Br)cc3n(C)c(=O)c21 | – |
